Data published in ChEMBL document CHEMBL5247578, “Effective synthesis of benzimidazoles-imidazo[1,2-a]pyrazine conjugates: A comparative study of mono-and bis-benzimidazoles for antitumor activity” (Eur J Med Chem, 2019).

Legend:
Albumin = Albumin (Bos taurus, UniProt P02769); test: Binding affinity to bovine serum albumin assessed as quenching constant by fluorescence spectroscopic method; conditions: cattle
MCF7 [1] = test: Antiproliferative activity against human MCF7 cells assessed as cell growth at 0.00000001 M incubated for 48 hrs by SRB assay relative to control; assay type: functional; conditions: dose 10 nM, read-out: Activity
OVCAR-5 = test: Antiproliferative activity against human OVCAR-5 cells assessed as cell growth at 0.00000001 M incubated for 48 hrs by SRB assay relative to control; assay type: functional; conditions: dose 10 nM, read-out: Activity
Hs-578T [2] = test: Antiproliferative activity against human Hs-578T cells assessed as cell growth inhibition by measuring lethal concentration incubated for 48 hrs by sulforhodamine B assay; assay type: functional; conditions: read-out: LC50 (the source's name)
MDA-MB-468 [3] = test: Antiproliferative activity against human MDA-MB-468 cells assessed as cell growth inhibition by measuring lethal concentration incubated for 48 hrs by sulforhodamine B assay; assay type: functional; conditions: read-out: LC50 (the source's name)
SF-539 [4] = test: Antiproliferative activity against human SF-539 cells assessed as cell growth at 0.00000001 M incubated for 48 hrs by SRB assay relative to control; assay type: functional; conditions: dose 10 nM, read-out: Activity
SNB-75 [5] = test: Antiproliferative activity against human SNB-75 cells assessed as cell growth at 0.00000001 M incubated for 48 hrs by SRB assay relative to control; assay type: functional; conditions: dose 10 nM, read-out: Activity
UO-31 [6] = test: Antiproliferative activity against human UO-31 cells assessed as cell growth inhibition by measuring lethal concentration incubated for 48 hrs by sulforhodamine B assay; assay type: functional; conditions: read-out: LC50 (the source's name)
In short: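 NCI-60 five-dose screen (10^-4 to 10^-8 M, 10-fold dilutions; DMSO stocks). Cells in RPMI 1640 with 5% FBS and 2 mM L-glutamine, preincubated 24 h, then exposed 48 h at 37 °C, 5% CO2. Fixed with cold TCA, stained with 0.4% SRB, absorbance read at 515 nm. Time-zero plates used as reference. LC50 taken from [(Ti-Tz)/Tz]×100 […].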

A498 [7] = test: Antiproliferative activity against human A498 cells assessed as cell growth inhibition by measuring lethal concentration incubated for 48 hrs by sulforhodamine B assay; assay type: functional; conditions: read-out: LC50 (the source's name)
Malme-3M [8] = test: Antiproliferative activity against human Malme-3M cells assessed as cell growth inhibition by measuring lethal concentration incubated for 48 hrs by sulforhodamine B assay; assay type: functional; conditions: read-out: LC50 (the source's name)
MDA-MB-468 [9] = test: Growth inhibition against human MDA-MB-468 cells incubated for 48 hrs by sulforhodamine B assay; assay type: functional
Hs-578T [10] = test: Growth inhibition against human Hs-578T cells incubated for 48 hrs by sulforhodamine B assay; assay type: functional
UO-31 [11] = test: Growth inhibition against human UO-31 cells incubated for 48 hrs by sulforhodamine B assay; assay type: functional
SW-620 = test: Growth inhibition against human SW620 cells incubated for 48 hrs by sulforhodamine B assay; assay type: functional
HCT-116 = test: Growth inhibition against human HCT-116 cells incubated for 48 hrs by sulforhodamine B assay; assay type: functional
NCI-H522 = test: Growth inhibition against human NCI-H522 cells incubated for 48 hrs by sulforhodamine B assay; assay type: functional
NCI-H460 = test: Growth inhibition against human NCI-H460 cells incubated for 48 hrs by sulforhodamine B assay; assay type: functional
CCRF-CEM = test: Antiproliferative activity against human CCRF-CEM cells assessed as cell growth at 0.0000001 M incubated for 48 hrs by SRB assay relative to control; assay type: functional; conditions: dose 100 nM, read-out: Activity
In short: (§1)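 NCI-60 five-dose screen over 10^-4–10^-8 M (10-fold dilutions). Cells grown in RPMI 1640 with 5% FBS and 2 mM L-glutamine, seeded at 5,000–40,000 cells/well and preincubated 24 h. Drug from DMSO stock, 48 h at 37 °C, 5% CO2. Adherent cells TCA-fixed and stained with 0.4% SRB; A515 read. Percent growth = (Ti−Tz)/(C−Tz)×100, or (Ti−Tz)/Tz×100 when Ti<Tz.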

Malme-3M [12] = test: Antiproliferative activity against human Malme-3M cells assessed as cell growth at 0.0000001 M incubated for 48 hrs by SRB assay relative to control; assay type: functional; conditions: dose 100 nM, read-out: Activity
SK-OV-3 [13] = test: Antiproliferative activity against human SK-OV-3 cells assessed as cell growth at 0.0000001 M incubated for 48 hrs by SRB assay relative to control; assay type: functional; conditions: dose 100 nM, read-out: Activity
786-0 [14] = test: Antiproliferative activity against human 786-0 cells assessed as cell growth at 0.0000001 M incubated for 48 hrs by SRB assay relative to control; assay type: functional; conditions: dose 100 nM, read-out: Activity; in short: as §1
MCF7 [15] = test: Antiproliferative activity against human MCF7 cells assessed as cell growth at 0.0000001 M incubated for 48 hrs by SRB assay relative to control; assay type: functional; conditions: dose 100 nM, read-out: Activity
HL-60 = test: Antiproliferative activity against human HL-60 cells assessed as cell growth at 0.000001 M incubated for 48 hrs by SRB assay relative to control; assay type: functional; conditions: read-out: Activity
In short: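 NCI-60 five-dose screen (10^-4 to 10^-8 M). Cells grown in RPMI 1640 with 5% FBS and 2 mM L-glutamine, plated at 5,000-40,000 cells/well and preincubated 24 h. Drug given from DMSO stock, then 48 h at 37 °C, 5% CO2. For adherent lines, cells fixed with cold TCA, SRB-stained and read at 515 nm. Percent growth taken against time-zero and untreated control.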

NCI-H322M = test: Antiproliferative activity against human NCI-H322M cells assessed as cell growth at 0.000001 M incubated for 48 hrs by SRB assay relative to control; assay type: functional; conditions: read-out: Activity
SF-295 = test: Antiproliferative activity against human SF-295 cells assessed as cell growth at 0.000001 M incubated for 48 hrs by SRB assay relative to control; assay type: functional; conditions: read-out: Activity
A498 [16] = test: Antiproliferative activity against human A498 cells assessed as cell growth at 0.000001 M incubated for 48 hrs by SRB assay relative to control; assay type: functional; conditions: read-out: Activity; in short: as §1
MCF7 [17] = test: Antiproliferative activity against human MCF7 cells assessed as cell growth at 0.000001 M incubated for 48 hrs by SRB assay relative to control; assay type: functional; conditions: read-out: Activity
RPMI-8226 = test: Antiproliferative activity against human RPMI-8226 cells assessed as cell growth at 0.00001 M incubated for 48 hrs by SRB assay relative to control; assay type: functional; conditions: read-out: Activity
SF-539 [18] = test: Antiproliferative activity against human SF-539 cells assessed as cell growth at 0.00001 M incubated for 48 hrs by SRB assay relative to control; assay type: functional; conditions: read-out: Activity
SNB-75 [19] = test: Antiproliferative activity against human SNB-75 cells assessed as cell growth at 0.00001 M incubated for 48 hrs by SRB assay relative to control; assay type: functional; conditions: read-out: Activity
U-251 = test: Antiproliferative activity against human U-251 cells assessed as cell growth at 0.00001 M incubated for 48 hrs by SRB assay relative to control; assay type: functional; conditions: read-out: Activity
SK-MEL-2 = test: Antiproliferative activity against human SK-MEL-2 cells assessed as cell growth at 0.00001 M incubated for 48 hrs by SRB assay relative to control; assay type: functional; conditions: read-out: Activity
SK-OV-3 [20] = test: Antiproliferative activity against human SK-OV-3 cells assessed as cell growth at 0.00001 M incubated for 48 hrs by SRB assay relative to control; assay type: functional; conditions: read-out: Activity
786-0 [21] = test: Antiproliferative activity against human 786-0 cells assessed as cell growth at 0.0001 M incubated for 48 hrs by SRB assay relative to control; assay type: functional; conditions: read-out: Activity; in short: as §1

Chain of Albumin (P02769 whole entry): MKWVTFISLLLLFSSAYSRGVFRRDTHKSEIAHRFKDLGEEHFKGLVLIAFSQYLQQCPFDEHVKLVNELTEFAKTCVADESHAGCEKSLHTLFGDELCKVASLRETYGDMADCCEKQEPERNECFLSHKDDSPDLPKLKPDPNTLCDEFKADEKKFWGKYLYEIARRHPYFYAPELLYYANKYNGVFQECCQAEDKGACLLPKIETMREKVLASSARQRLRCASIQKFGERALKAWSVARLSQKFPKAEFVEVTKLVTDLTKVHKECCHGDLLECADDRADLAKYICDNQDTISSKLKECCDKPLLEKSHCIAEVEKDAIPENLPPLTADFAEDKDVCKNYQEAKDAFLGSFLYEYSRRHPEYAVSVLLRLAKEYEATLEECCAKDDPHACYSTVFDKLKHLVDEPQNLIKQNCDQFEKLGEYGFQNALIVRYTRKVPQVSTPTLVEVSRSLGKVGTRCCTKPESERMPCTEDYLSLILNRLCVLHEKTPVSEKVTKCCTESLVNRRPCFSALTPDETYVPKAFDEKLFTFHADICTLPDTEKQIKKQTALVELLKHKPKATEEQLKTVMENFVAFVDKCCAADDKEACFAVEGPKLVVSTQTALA

Compound	Kq (Albumin)	growth at 0.01 µM (MCF7 [1]) [%]	growth at 0.01 µM (OVCAR-5) [%]	CC50 (Hs-578T [2]) [µM]	CC50 (MDA-MB-468 [3]) [µM]	growth at 0.01 µM (SF-539 [4]) [%]	growth at 0.01 µM (SNB-75 [5]) [%]	CC50 (UO-31 [6]) [µM]	CC50 (A498 [7]) [µM]	CC50 (Malme-3M [8]) [µM]	GI50 (MDA-MB-468 [9]) [µM]	GI50 (Hs-578T [10]) [µM]	GI50 (UO-31 [11]) [µM]	GI50 (SW-620) [µM]	GI50 (HCT-116) [µM]	GI50 (NCI-H522) [µM]	GI50 (NCI-H460) [µM]	growth at 0.1 µM (CCRF-CEM) [%]	growth at 0.1 µM (Malme-3M [12]) [%]	growth at 0.1 µM (SK-OV-3 [13]) [%]	other results
COc1ccc(-c2cn3ccnc3c(-c3ccc4ncn(C5CCCCC5)c4c3)n2)cc1	1.16 10^13/M/sec	88	86	> 100	> 100	87	78	> 100	> 100	> 100	0.863	1.16	1.35	0.734	0.399	0.424	0.622	107	95	88	growth at 0.1 µM (786-0 [14]): 93%; growth at 0.1 µM (MCF7 [15]): 92%; growth at 1 µM (HL-60): 52%; growth at 1 µM (NCI-H322M): 87%; growth at 1 µM (SF-295): 18%; growth at 1 µM (A498 [16]): 44%; growth at 1 µM (MCF7 [17]): 40%; growth at 10 µM (RPMI-8226): 10%; growth at 10 µM (SF-539 [18]): -53%; growth at 10 µM (SNB-75 [19]): 3%; growth at 10 µM (U-251): 14%; growth at 10 µM (SK-MEL-2): 21%; growth at 10 µM (SK-OV-3 [20]): -5%; growth at 100 µM (786-0 [21]): 2%
c1ccc(Cn2cnc3ccc(-c4nc(-c5ccc6c(c5)ncn6C5CCCCC5)cn5ccnc45)cc32)cc1	1.14 10^13/M/sec	86	89	> 100	> 100	88	81	> 100	6.85	> 100	1.92	2.71	1.72	3.4	1.07	2.03	2.3	113	92	95	growth at 0.1 µM (786-0 [14]): 86%; growth at 0.1 µM (MCF7 [15]): 90%; growth at 1 µM (HL-60): 113%; growth at 1 µM (NCI-H322M): 89%; growth at 1 µM (SF-295): 74%; growth at 1 µM (A498 [16]): 97%; growth at 1 µM (MCF7 [17]): 87%; growth at 10 µM (RPMI-8226): -29%; growth at 10 µM (SF-539 [18]): -75%; growth at 10 µM (SNB-75 [19]): -70%; growth at 10 µM (U-251): -27%; growth at 10 µM (SK-MEL-2): -41%; growth at 10 µM (SK-OV-3 [20]): -24%; growth at 100 µM (786-0 [21]): 4%
